Activity calls are given as the source filed them. No cut-off for these calls is given here.
Tests used:
[1] = target: T1, Extracellular calcium-sensing receptor (Homo sapiens, UniProt P41180); experiment: Antagonist activity at human CaSR expressed in rat PC12h cells by reporter gene assay; type: functional, cell-based, PC-12
T1 sequence (P41180 whole entry): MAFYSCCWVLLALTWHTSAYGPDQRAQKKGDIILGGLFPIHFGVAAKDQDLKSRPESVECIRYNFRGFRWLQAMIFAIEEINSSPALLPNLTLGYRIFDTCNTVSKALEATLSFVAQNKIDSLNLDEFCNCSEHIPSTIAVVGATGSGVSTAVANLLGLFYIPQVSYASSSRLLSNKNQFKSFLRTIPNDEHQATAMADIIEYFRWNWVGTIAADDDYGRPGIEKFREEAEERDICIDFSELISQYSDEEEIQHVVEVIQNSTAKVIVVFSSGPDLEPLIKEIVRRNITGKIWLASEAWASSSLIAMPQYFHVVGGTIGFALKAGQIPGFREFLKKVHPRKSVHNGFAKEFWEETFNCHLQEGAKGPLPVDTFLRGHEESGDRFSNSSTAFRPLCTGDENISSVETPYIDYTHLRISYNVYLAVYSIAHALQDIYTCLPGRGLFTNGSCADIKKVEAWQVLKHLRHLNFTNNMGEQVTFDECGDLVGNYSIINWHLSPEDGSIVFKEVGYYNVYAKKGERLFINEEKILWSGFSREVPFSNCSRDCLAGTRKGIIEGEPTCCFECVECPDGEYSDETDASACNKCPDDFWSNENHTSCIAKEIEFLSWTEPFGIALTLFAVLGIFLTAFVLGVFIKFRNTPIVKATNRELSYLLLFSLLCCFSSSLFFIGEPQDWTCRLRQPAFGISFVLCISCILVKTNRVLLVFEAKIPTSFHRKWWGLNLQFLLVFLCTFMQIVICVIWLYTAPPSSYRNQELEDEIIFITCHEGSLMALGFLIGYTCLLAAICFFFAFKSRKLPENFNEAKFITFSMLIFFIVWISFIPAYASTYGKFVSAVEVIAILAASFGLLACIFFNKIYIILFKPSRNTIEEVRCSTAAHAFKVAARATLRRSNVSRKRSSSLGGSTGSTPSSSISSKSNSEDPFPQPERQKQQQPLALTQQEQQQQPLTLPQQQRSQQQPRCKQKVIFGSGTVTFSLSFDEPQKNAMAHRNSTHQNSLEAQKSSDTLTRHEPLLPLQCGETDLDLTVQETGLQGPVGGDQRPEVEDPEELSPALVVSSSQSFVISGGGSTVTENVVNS
Procedure, shortened: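 Human CaSR antagonism measured by reporter gene assay in PC12h cells. Values are means of three experiments.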

Cytochrome P450 2D6 = Cytochrome P450 2D6 (Homo sapiens, UniProt P10635); experiment: Inhibition of CYP2D6; type: ADME
Sequence of Cytochrome P450 2D6 (P10635 whole entry): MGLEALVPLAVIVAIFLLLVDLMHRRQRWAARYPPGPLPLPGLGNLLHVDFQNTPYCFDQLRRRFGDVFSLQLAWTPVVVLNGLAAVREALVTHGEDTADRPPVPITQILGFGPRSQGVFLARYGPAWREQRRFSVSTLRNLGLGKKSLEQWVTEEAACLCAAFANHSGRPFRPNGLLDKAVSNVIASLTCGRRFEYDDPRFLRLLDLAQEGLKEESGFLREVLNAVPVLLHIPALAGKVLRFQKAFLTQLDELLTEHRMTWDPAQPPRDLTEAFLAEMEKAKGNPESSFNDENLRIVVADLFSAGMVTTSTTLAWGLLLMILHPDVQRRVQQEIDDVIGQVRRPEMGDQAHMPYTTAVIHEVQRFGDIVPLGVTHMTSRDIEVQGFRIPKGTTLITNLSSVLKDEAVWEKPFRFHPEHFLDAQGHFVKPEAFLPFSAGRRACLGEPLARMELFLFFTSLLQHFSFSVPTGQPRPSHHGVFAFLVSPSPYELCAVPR

Rattus norvegicus [2] = experiment: Antiosteoporotic activity in rat assessed as increase of serum parathyroid hormone level at 3 mg/kg, po after 15 to 30 mins relative to control; type: functional
Procedure, shortened: (§1)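 Rats (n = 5) dosed orally. Serum PTH 1−34 peak increase (Δ) measured at 15 or 30 min and compared with vehicle-treated controls. Scored against the peak given by a 30 mg/kg oral reference aminopropandiol calcilytic: ++ >80%, + 50−80%, below that <50%.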

Rattus norvegicus [3] = experiment: Antiosteoporotic activity in rat assessed as increase of serum parathyroid hormone level at 10 mg/kg, po after 15 to 30 mins relative to control; type: functional; procedure, shortened: as §1
Rattus norvegicus [4] = experiment: Antiosteoporotic activity in rat assessed as increase of serum parathyroid hormone level at 1 mg/kg, po after 15 to 30 mins relative to control; type: functional; procedure, shortened: as §1
[5] = Cmax in rat at 1 mg/kg, po; type: ADME, organism-based; design: dose 1 mg/kg, route oral; conditions: in vivo
[6] = target: Beta-2 adrenergic receptor (Homo sapiens, UniProt P07550); experiment: Inhibition of beta2 adrenergic receptor
Sequence of Beta-2 adrenergic receptor (P07550 whole entry): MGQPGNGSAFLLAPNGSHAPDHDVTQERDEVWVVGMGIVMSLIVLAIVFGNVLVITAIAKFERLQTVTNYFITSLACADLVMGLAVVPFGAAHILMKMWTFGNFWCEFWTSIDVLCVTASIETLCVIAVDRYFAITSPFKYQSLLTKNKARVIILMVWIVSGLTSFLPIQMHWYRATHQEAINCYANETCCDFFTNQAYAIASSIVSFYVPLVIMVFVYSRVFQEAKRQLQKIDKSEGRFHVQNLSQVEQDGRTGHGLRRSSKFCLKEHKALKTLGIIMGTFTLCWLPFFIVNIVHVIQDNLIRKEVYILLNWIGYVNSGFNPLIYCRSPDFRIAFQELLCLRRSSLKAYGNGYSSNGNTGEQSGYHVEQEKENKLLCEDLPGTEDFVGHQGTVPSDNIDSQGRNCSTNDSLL

[7] = Inhibition of serotonin receptor up to 10 uM
[8] = Oral bioavailability in rat at 1 mg/kg; type: ADME, organism-based; conditions: in vivo, read-out: Activity
Rattus norvegicus [9] = experiment: Antiosteoporotic activity in po dosed rat assessed as increase of serum parathyroid hormone level after 15 to 30 mins; type: functional, organism-based; procedure, shortened: as §1
[10] = Tmax in rat at 1 mg/kg, po; type: ADME, organism-based; design: dose 1 mg/kg, route oral; conditions: in vivo
Rattus norvegicus [11] = experiment: Antiosteoporotic activity in rat assessed as increase of serum parathyroid hormone level at 3 mg/kg, po after 2 hrs; type: functional, organism-based; design: dose 3 mg/kg
Procedure, shortened: (§2)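 Time course in rats (n = 5) after oral dosing of the hemisulfate salt. Serum PTH 1−34 levels followed over time, expressed as mean ± standard deviation.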

[12] = Half life in rat at 1 mg/kg, po; type: ADME, organism-based; design: dose 1 mg/kg, route oral; conditions: in vivo
Rattus norvegicus [13] = experiment: Antiosteoporotic activity in rat assessed as increase of serum parathyroid hormone level at 3 mg/kg, po after 15 mins; type: functional, organism-based; design: dose 3 mg/kg; procedure, shortened: as §2
[14] = target: D(1A) dopamine receptor (Homo sapiens) (UniProt P21728); experiment: Inhibition of dopamine D1 receptor up to 10 uM
Sequence of D(1A) dopamine receptor (Homo sapiens) (P21728 whole entry): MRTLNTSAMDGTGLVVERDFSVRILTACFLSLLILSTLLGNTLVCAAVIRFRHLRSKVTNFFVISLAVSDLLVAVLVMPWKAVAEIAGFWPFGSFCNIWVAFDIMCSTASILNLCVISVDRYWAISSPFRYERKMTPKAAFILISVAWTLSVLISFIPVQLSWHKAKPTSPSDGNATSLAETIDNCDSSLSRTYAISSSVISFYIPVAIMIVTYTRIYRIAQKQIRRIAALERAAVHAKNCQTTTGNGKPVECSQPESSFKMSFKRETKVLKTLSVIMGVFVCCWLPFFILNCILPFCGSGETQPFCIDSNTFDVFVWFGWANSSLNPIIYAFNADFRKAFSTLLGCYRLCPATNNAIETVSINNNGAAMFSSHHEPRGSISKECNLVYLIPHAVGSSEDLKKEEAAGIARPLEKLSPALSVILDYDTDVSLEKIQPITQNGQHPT

[15] = Inhibition of alpha2 adrenergic receptor up to 10 uM
Rattus norvegicus [16] = experiment: Antiosteoporotic activity in rat assessed as increase of serum parathyroid hormone level at 30 mg/kg, po after 15 to 30 mins relative to control; type: functional
Procedure, shortened: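 Rats (n = 5) dosed orally. Serum PTH 1−34 measured, and the peak increase (Δ), taken at 15 or 30 min after dosing, compared with levels in vehicle-treated control rats.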

CC(C)(Cc1ccc2ccccc2c1)NC[C@@H](O)COC(c1ccccc1C(=O)O)C1CC1 (mixture of isomers)
IC50 [1]: > 3000 nM | IC50 (Cytochrome P450 2D6): > 10000 nM

CC(C)(Cc1ccc2ccccc2c1)NC[C@@H](O)COC(c1cccc(C(=O)O)c1)C1CC1 (mixture of isomers)
IC50 [1]: 960 nM | IC50 (Cytochrome P450 2D6): > 10000 nM

C[C@@H](OC[C@H](O)CNC(C)(C)Cc1ccc2ccccc2c1)c1ccccc1-c1ccc(C(=O)O)cc1
IC50 [1]: 4 nM | IC50 (Cytochrome P450 2D6): > 10000 nM | Activity (Rattus norvegicus [2]): 50% | Activity (Rattus norvegicus [3]): >80% | Activity (Rattus norvegicus [4]): <50%

C[C@@H](OC[C@H](O)CNC(C)(C)Cc1ccc2ccccc2c1)c1ccccc1CCC(=O)O
IC50 [1]: 24 nM | Activity (Rattus norvegicus [2]): 50%

CC(C)(Cc1ccc2ccccc2c1)NC[C@@H](O)CO[C@@H](c1ccccc1CO)C1CC1
IC50 [1]: 18 nM | IC50 (Cytochrome P450 2D6): 1200 nM

Cc1cc(-c2ccccc2[C@@H](C)OC[C@H](O)CNC(C)(C)Cc2ccc(Cl)c(F)c2)ccc1C(=O)O [ENCALERET]
IC50 [1]: 12 nM | Cmax [5]: 475 ng/mL | IC50 (Cytochrome P450 2D6): 11000 nM | IC50 [6]: 1700 nM | Activity [7]: inactive | bioavailability [8]: 64% | Activity (Rattus norvegicus [9]): Dose-dependent effect | Tmax [10]: 0.5 h | Activity (Rattus norvegicus [2]): >80% | Activity (Rattus norvegicus [11]): inactive | half-life [12]: 1.8 h | Activity (Rattus norvegicus [13]): Active | Activity (Rattus norvegicus [3]): >80% | Activity (Rattus norvegicus [4]): >80% | Activity [14]: inactive | Activity [15]: inactive

C[C@@H](OC[C@H](O)CNC(C)(C)Cc1ccc(Cl)c(F)c1)c1ccccc1-c1ccc(C(=O)O)cc1
IC50 [1]: 23 nM | Activity (Rattus norvegicus [2]): >80% | Activity (Rattus norvegicus [4]): 50%

CC(OC[C@H](O)CNC(C)(C)Cc1ccc2ccccc2c1)c1ccccc1C(=O)O (mixture of isomers)
IC50 [1]: > 3000 nM

CC(OC[C@H](O)CNC(C)(C)Cc1ccc2ccccc2c1)c1ccccc1-c1ccc(C(=O)O)cc1 (mixture of isomers)
IC50 [1]: 11 nM

CC(OC[C@H](O)CNC(C)(C)Cc1ccc2ccccc2c1)c1cccc(-c2ccc(C(=O)O)cc2)c1 (mixture of isomers)
IC50 [1]: 18 nM

Cc1ccccc1[C@H](OC[C@H](O)CNC(C)(C)Cc1ccc2ccccc2c1)C1CC1
fold change (FC) (Rattus norvegicus [16]): 2

CC(C)(Cc1ccc2ccccc2c1)NC[C@@H](O)COC(c1ccc(C(=O)O)cc1)C1CC1 (mixture of isomers)
IC50 [1]: > 3000 nM

Cc1cc(-c2ccccc2[C@@H](C)OC[C@H](O)CNC(C)(C)Cc2ccc3ccccc3c2)ccc1C(=O)O
IC50 [1]: 5 nM | Activity (Rattus norvegicus [2]): >80% | Activity (Rattus norvegicus [4]): <50%

C[C@@H](OC[C@H](O)CNC(C)(C)Cc1ccc2ccccc2c1)c1ccccc1CC(=O)O
IC50 [1]: 2200 nM

CC(OC[C@H](O)CNC(C)(C)Cc1ccc2ccccc2c1)c1ccc(-c2ccc(C(=O)O)cc2)cc1 (mixture of isomers)
IC50 [1]: 1500 nM

— ChEMBL document CHEMBL1671846, “Discovery of a potent and short-acting oral calcilytic with a pulsatile secretion of parathyroid hormone” (ACS Med Chem Lett, 2011)
